Laboratory results published in ChEMBL document CHEMBL1141088, “A new pyridazine series of GABAA alpha5 ligands” (J Med Chem, 2005).

What was measured:
[1] = Low volume of distribution of compound determined after iv administration at 1 mg/kg dose as a solution(1 mg/mL) in a PEG 300:H2O(3:1); format: ADME, organism-based; parameters: dose 1 mg/kg, route intravenous; conditions: rat, in vivo, read-out: Vdss
How it was run: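 Single rat, cannulated, given 100 units heparin, recovered 48 h, fasted overnight. Dosed 1 mg/kg iv bolus (1 mL/kg) in PEG 300:water 3:1. Serial blood sampled to 6 h and plasma analysed by LC-MS/MS with diazepam internal standard. Cl in mL/min/kg from plasma, T1/2 in hours from 1–3 h data, Vdss in L/kg.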

[2] = molecular target: T1, GABA-A receptor; alpha-1/beta-3/gamma-2 (Homo sapiens, UniProt P14867+P18507+P28472); experiment: Displacement of [3H]-Ro- 15-1788 binding from human recombinant Gamma-aminobutyric acid A receptor alpha-1-beta-3-gamma-2 expressed in mouse fibroblast L(tk-) cells (30 min at 24 degrees C, pH 7.4); format: cell-based
T1 sequence (P14867 whole entry): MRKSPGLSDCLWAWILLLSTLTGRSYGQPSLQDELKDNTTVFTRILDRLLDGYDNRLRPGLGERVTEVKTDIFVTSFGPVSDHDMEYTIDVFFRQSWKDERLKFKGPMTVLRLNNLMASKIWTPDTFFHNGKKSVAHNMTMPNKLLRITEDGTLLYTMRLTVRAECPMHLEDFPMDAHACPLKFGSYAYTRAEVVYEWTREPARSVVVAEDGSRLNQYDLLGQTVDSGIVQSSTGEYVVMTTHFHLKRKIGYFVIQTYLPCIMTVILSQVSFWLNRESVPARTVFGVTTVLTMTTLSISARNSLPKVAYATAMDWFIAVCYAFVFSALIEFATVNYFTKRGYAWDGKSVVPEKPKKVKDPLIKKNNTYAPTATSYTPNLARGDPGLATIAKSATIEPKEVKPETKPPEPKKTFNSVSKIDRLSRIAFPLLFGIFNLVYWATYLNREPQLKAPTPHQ
T1 sequence (P18507 whole entry): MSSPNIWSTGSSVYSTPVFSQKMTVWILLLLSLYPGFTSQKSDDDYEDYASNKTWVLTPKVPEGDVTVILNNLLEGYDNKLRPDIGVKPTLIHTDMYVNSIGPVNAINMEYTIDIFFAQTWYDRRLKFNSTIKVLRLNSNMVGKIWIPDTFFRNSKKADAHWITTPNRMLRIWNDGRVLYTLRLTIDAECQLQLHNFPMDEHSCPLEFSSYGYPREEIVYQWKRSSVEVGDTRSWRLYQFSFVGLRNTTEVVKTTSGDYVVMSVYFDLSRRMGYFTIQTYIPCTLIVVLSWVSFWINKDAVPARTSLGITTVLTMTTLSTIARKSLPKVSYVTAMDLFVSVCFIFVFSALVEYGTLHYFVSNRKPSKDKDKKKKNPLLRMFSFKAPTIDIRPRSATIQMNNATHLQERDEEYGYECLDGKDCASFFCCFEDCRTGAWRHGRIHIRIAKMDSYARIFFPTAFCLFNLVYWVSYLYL
T1 sequence (P28472 whole entry): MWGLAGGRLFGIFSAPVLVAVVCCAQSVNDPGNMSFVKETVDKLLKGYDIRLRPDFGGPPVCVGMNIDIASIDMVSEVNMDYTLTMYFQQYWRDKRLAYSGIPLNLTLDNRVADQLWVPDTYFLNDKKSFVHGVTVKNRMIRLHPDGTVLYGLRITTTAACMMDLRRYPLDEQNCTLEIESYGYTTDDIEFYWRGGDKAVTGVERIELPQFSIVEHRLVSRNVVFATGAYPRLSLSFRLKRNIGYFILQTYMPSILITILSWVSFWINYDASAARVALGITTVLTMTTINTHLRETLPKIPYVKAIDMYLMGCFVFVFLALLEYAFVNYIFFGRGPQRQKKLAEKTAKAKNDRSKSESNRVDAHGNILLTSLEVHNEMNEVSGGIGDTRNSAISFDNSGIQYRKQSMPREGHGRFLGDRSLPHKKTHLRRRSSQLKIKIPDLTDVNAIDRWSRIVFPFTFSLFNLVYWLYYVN
How it was run: (§1)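 Membranes from L(tk-) cells stably expressing human α1, α3 or α5 β3γ2 in 50 mM Tris pH 7.4. [3H]Ro15-1788 at 1.8 nM final, 30 min at 24 °C. Nonspecific binding set with 10 µM flunitrazepam, total binding in 0.1% DMSO. Filtration, scintillation counting. Ki is mean ± SEM of ≥3 independent determinations.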

[3] = molecular target: T2, GABA-A receptor; alpha-3/beta-3/gamma-2 (Homo sapiens, UniProt P18507+P28472+P34903); experiment: Displacement of [3H]-Ro- 15-1788 binding from human recombinant Gamma-aminobutyric acid A receptor alpha-3-beta-3-gamma-2 expressed in mouse fibroblast L(tk-) cells (30 min at 24 degrees C, pH 7.4); format: cell-based; how it was run: as §1
T2 sequence (P18507 whole entry): T1 sequence (P18507 whole entry)
T2 sequence (P28472 whole entry): T1 sequence (P28472 whole entry)
T2 sequence (P34903 whole entry): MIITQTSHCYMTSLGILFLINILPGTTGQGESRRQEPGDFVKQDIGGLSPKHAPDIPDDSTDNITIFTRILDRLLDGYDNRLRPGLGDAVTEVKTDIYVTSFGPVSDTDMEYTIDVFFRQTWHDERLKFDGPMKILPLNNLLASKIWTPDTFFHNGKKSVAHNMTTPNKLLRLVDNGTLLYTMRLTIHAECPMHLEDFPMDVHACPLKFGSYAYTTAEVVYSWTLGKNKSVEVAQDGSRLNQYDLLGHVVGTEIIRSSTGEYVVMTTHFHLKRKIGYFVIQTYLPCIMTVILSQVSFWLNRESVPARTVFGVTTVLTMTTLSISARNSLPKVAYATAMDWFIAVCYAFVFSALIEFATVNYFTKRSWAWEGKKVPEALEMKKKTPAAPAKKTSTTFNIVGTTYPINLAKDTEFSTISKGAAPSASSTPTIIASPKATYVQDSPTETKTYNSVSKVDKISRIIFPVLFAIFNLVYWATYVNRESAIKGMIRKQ

[4] = molecular target: GABA-A receptor; alpha-3/beta-3/gamma-2 (Homo sapiens) (UniProt P18507+P28472+P34903); experiment: Efficacy at GABAA alpha-3-beta-3-gamma-2 receptor expressed in mouse fibroblast L(tk-) cells measured at 300 nM derived from at least three plates/day screened over a minimum of 2 days; format: functional, cell-based
How it was run: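 FRET membrane-potential (VIPR) assay in L(tk-) cells with receptor expression induced 24 h by 1 µM dexamethasone. Dye-loaded 30 min in low-Cl- HEPES buffer pH 7.4: 4 µM CC2-DMPE, 1 µM DiSBAC2(3), 0.5 mM tartrazine. Basal read 8 s, compound at 300 nM, half-maximal GABA 22 s later, 1 Hz reads. Background-subtracted 460/580 nm ratio, normalized to DMCM as -100%.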

Vd [1]: 1.5 L/kg
Ki [2]: 0.007 µM
Ki [3]: 0.014 µM
Efficacy [4]: -4
Compound: N#Cc1cccc(-c2cnnc(-c3ccccc3)c2)c1
